What all share (assay type): functional
Assay [1] relates to Cavia porcellus. Put plainly: Dose that caused significant inhibition of the platelet activating factor-induced bronchoconstriction in guinea pig after intravenous administration. Conditions: read-out: ID50 (the source's name). In a few lines: (§1)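 Male Hartley guinea pigs (400–600 g), urethane-anesthetized (2 g/kg ip), jugular cannula; propranolol given 5 min before PAF; succinylcholine (1.2 mg/kg iv) then ventilation at 40 breaths/min, 4.0 cm³ stroke. Drug or vehicle iv 1 min before PAF 1 μg/kg iv. Tracheal pressure change averaged over four control and four treated animals, expressed as % inhibition; screen at 1 mg/kg.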

Assay [2] relates to Cavia porcellus. Put plainly: In vivo inhibition of the platelet activating factor-induced bronchoconstriction at dose 1.0 mg/kg administered intravenous in guinea pig. The essentials: as §1
Assay [3] relates to Cavia porcellus. Nature of the assay: In vivo inhibition of the platelet activating factor-induced bronchoconstriction after 2 hr at dose 50 mg/kg administered perorally in guinea pig. Conditions: route oral. In a few lines: (§2)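 Oral dosing of 50 mg/kg, either 2 h or 6 h before iv PAF challenge (1 μg/kg), in urethane-anesthetized male Hartley guinea pigs (400–600 g). Animals were propranolol-pretreated, paralysed with succinylcholine and ventilated. Tracheal pressure change averaged over four vehicle and four drug-treated animals and reported as % inhibition.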

Assay [4] deals with Cavia porcellus. Put plainly: In vivo inhibition of the platelet activating factor-induced bronchoconstriction after 6 hr at dose 50 mg/kg administered perorally in guinea pig. Conditions: route oral. The essentials:
as §2

The subject of assay [5] is Cavia porcellus. Put plainly: Dose that caused significant inhibition of the platelet activating factor-induced bronchoconstriction in guinea pig after peroral administration. Conditions: po, read-out: ID50 (the source's name). The essentials: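 Male Hartley guinea pigs (400–600 g), urethane-anesthetized (2 g/kg ip), jugular cannula, propranolol pretreatment, succinylcholine paralysis and ventilation. Compound or vehicle given orally 2 h before iv PAF challenge (1 μg/kg). Tracheal pressure rise averaged over four control and four dosed animals, giving % inhibition.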

Molecules are shown by their SMILES.

By inhibition in vivo is commonly meant the change of the read-out against control, counted positive when it falls. With `CCCCc1c(/C=C/C(=O)N[C@@H](C)CCCc2cccnc2)cc(OC)c2ccc(OC)cc12`, in the assay with Cavia porcellus [1], the ED50 came to 0.44 mg/kg. The compound also yielded an inhibition in vivo at 1 mg/kg in the assay with Cavia porcellus [2] of 80%. In addition, at 50 mg/kg the inhibition in vivo in the assay with Cavia porcellus [3] was 16%.

Turning to `CCCCCc1c(/C=C/C(=O)N[C@@H](C)CCCc2cccnc2)sc2cc(OC)ccc12`, the ED50 turned out to be 0.11 mg/kg in the assay with Cavia porcellus [1] and 5.4 mg/kg in the assay with Cavia porcellus [5]. Also, the inhibition in vivo at 50 mg/kg with Cavia porcellus [4] and in the assay with Cavia porcellus [3] was 97% in each case. The compound also came in with an inhibition in vivo at 1 mg/kg in the assay with Cavia porcellus [2] of 98%.

Regarding `COc1ccc(-c2c(/C=C/C(=O)N[C@@H](C)CCCc3cccnc3)ccc3cc(OC)ccc23)cc1`, the figures for the ED50 with Cavia porcellus [1] and in the assay with Cavia porcellus [5] were 0.18 mg/kg and 12 mg/kg, respectively. Moreover, the inhibition in vivo at 50 mg/kg stood at 55% with Cavia porcellus [4] and 79% with Cavia porcellus [3]. For the same compound, the inhibition in vivo at 1 mg/kg in the assay with Cavia porcellus [2] was determined as 92%.

Regarding `CCCCCC1=C(/C=C/C(=O)N[C@@H](C)CCCc2cccnc2)Cc2cc(OC)ccc21`, the ED50 with Cavia porcellus [1] stood at 0.05 mg/kg. The compound further yielded an inhibition in vivo at 1 mg/kg in the assay with Cavia porcellus [2] of 96%. The compound further had an inhibition in vivo at 50 mg/kg in the assay with Cavia porcellus [3] of 0%.

For the compound `CCCCCc1c(/C=C/C(=O)N[C@@H](C)CCCc2cccnc2)oc2cc(OC)ccc12`, the ED50 in the assay on Cavia porcellus [1] was 0.06 mg/kg. This compound also registered an inhibition in vivo at 1 mg/kg with Cavia porcellus [2] of 89%. The compound also came in with an inhibition in vivo at 50 mg/kg in the assay on Cavia porcellus [3] of 0%.

For `CCCCCc1c(/C=C/C(=O)N[C@@H](CC)CCCc2cccnc2)n(C)c2cc(OC)ccc12`, the ED50 in the assay with Cavia porcellus [1] came to 0.07 mg/kg; in the assay on Cavia porcellus [5] it was 3 mg/kg. For the same compound, the inhibition in vivo at 50 mg/kg in the assay on Cavia porcellus [4] came to 96%; in the assay with Cavia porcellus [3], 99%. The same compound gave an inhibition in vivo at 1 mg/kg in the assay on Cavia porcellus [2] of 98%.

Take `CCCCc1c(/C=C/C(=O)N[C@@H](C)CCCc2cccnc2)cc(OC)c2ccccc12`: the ED50 turned out to be 0.11 mg/kg with Cavia porcellus [1] and 2.8 mg/kg with Cavia porcellus [5]. For the same compound, the inhibition in vivo at 50 mg/kg with Cavia porcellus [4] turned out to be 52%; in the assay with Cavia porcellus [3], 95%. Besides, the inhibition in vivo at 1 mg/kg with Cavia porcellus [2] came to 90%.

For `CCCCC1=C(/C=C/C(=O)N[C@@H](C)CCCc2cccnc2)CCc2cc(OC)ccc21`, the ED50 worked out at 0.46 mg/kg with Cavia porcellus [1] and 50 mg/kg in the assay on Cavia porcellus [5]. The same compound returned an inhibition in vivo at 1 mg/kg in the assay with Cavia porcellus [2] of 94%. Also, the inhibition in vivo at 50 mg/kg with Cavia porcellus [3] was found to be 50%.

For `COc1ccc(C2=C(/C=C/C(=O)N[C@@H](C)CCCc3cccnc3)CCc3cc(OC)ccc32)cc1`, the ED50 in the assay with Cavia porcellus [1] is 0.15 mg/kg; in the assay with Cavia porcellus [5], 17 mg/kg. The figures for the inhibition in vivo at 50 mg/kg in the assay on Cavia porcellus [4] and in the assay on Cavia porcellus [3] were 1% and 75%, respectively. The same compound displayed an inhibition in vivo at 1 mg/kg in the assay with Cavia porcellus [2] of 95%.

In the assay on Cavia porcellus [2], `CCCCc1c(/C=C/C(=O)N[C@@H](C)CCCc2cccnc2)ccc2ccc(OC)cc12` gave an inhibition in vivo at 1 mg/kg of 0%.

For the compound `CCCCc1c(/C=C/C(=O)N[C@@H](C)CCCc2cccnc2)ccc2c(OC)cccc12`, the ED50 in the assay on Cavia porcellus [1] is 1 mg/kg. In the assay with Cavia porcellus [2], this compound had an inhibition in vivo at 1 mg/kg of 50%. This compound also registered an inhibition in vivo at 50 mg/kg with Cavia porcellus [3] of 4%.

With `CCCCc1c(/C=C/C(=O)N[C@@H](C)CCCc2cccnc2)ccc2cc(OC)ccc12`, the ED50 in the assay on Cavia porcellus [1] was found to be 0.45 mg/kg; in the assay on Cavia porcellus [5], 4.2 mg/kg. The inhibition in vivo at 50 mg/kg with Cavia porcellus [4] was found to be 71%; with Cavia porcellus [3], 92%. Testing at 1 mg/kg with Cavia porcellus [2] gave an inhibition in vivo of 95%.

Consider `CCCCC/C(=C\C=C\C(=O)N[C@@H](C)CCCc1cccnc1)c1ccc(OC)cc1`, for which the ED50 stood at 0.05 mg/kg in the assay with Cavia porcellus [1] and 4.1 mg/kg in the assay on Cavia porcellus [5]. Besides, the inhibition in vivo at 50 mg/kg with Cavia porcellus [4] worked out at 71%; in the assay with Cavia porcellus [3] it was 100%. The inhibition in vivo at 1 mg/kg in the assay with Cavia porcellus [2] was 99%.

(Values after ChEMBL document CHEMBL1124990, “Propenyl carboxamide derivatives as antagonists of platelet activating factor” (J Med Chem, 1990).)
